Records with an inconclusive call do not appear. Activity calls are given as the source filed them.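 The calls were made as follows, unless noted: active = inhibition over a set limit, the all-compound mean plus 3 SD, in both replicate runs; inconclusive = over that limit in just one replicate run; inactive = at or under that limit in both runs.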
Columns and labels:
[1] = OD615 S. cerevisiae growth inhibition, permissive medium, pilot counter-assay, permissive growth control for S. cerevisiae lifespan shortening project (AID 705;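 active = growth inhibition above 25% in both replicates, a cutoff set 3 SD above the mean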); conditions: OD615, 24 h, at 10 µM, stronger effect = higher value
Outline: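 Material: engineered DeaD yeast; Compound: one dose 10 µM, DMSO 0.25% final; Detection: absorbance (optical density) at 615 nm; Buffer or medium: permissive raffinose/galactose medium; Timing: 24 h exposure, 30 °C.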

[2] = Restrictive medium S. cerevisiae growth inhibition, OD615, pilot screen of yeast lifespan reduction project, restrictive growth control (AID 706;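 active = growth inhibition above a set limit, 3 SD over mean compound inhibition, in both replicates, cut at about 43% in these data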;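 also: modified DeaD lifespan yeast strain shifted to restrictive glucose medium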); conditions: OD615, 48 h, at 10 µM, stronger effect = higher value
Outline: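 Buffer or medium: restrictive glucose medium (CSMM-D); test system: modified S. cerevisiae; doses: single dose of 10 µM compound final, 0.25% DMSO; schedule: 48 h compound exposure at 30 °C; detection: absorbance (optical density) measured at 615 nm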

[3] = viability gain of MRP-1-high H69AR cells under doxorubicin, pilot screen, MRP-1 activator project, CellTiter-Glo, duplicate (AID 807;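 active = viability increase at or above a cutoff of the median across tested compounds plus 3 SD, cut at about 8.5% in these data, passing the limit was not always enough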;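 also: compound pretreatment 18-22 h then 72 h combined with doxorubicin; 0% = doxorubicin alone and 100% = vehicle without doxorubicin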); conditions: H69AR viability with doxorubicin, CellTiter-Glo luminescence; at 10 µM; stronger effect = higher value
[4] = growth suppression of beta-catenin knockout HCT116, pilot screen, human colon tumor cells (AID 823;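 active = cell viability at or below a set limit in both duplicate runs, the limit being the all-compound median minus 4 SD, cut at about 23% in these data, passing the limit was not always enough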;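 also: 0% = wells killed by 20 µM Hyamine and 100% = untreated DMSO cell wells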); conditions: CellTiter-Glo, 60 h, at 10 µM, stronger effect = lower value
[5] = growth suppression of PTEN-deleted HCT116, pilot screen, cell-based, HCT116 clonal line, CellTiter-Glo (AID 824;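 active = viability at or below 27.92% in each of two runs, the all-compound median minus 4 SD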;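 also: 0% = 20 µM Hyamine control and 100% = vehicle cell control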); conditions: 60 h, at 10 µM, stronger effect = lower value
[6] = inhibitors of the yeast RAM network, pilot screen, dse1pr::URA3 reporter, 5-FOA selection (AID 869);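 also: 0% = DMSO wells with no growth and 100% = 10 µM 1-NA-PP1 with full growth; RAM network block rescues cells from 5-FOA so hits raise OD615 growth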; conditions: S. cerevisiae dse1pr::URA3 5-FOA growth, OD615, 2 d; at 10 µM; stronger effect = higher value; strain carries analog-sensitive mutant Cbk1 kinase
[7] = RAM signaling pathway blockade in yeast – S. cerevisiae, Pdr1DBD-CYC8 efflux-inhibited sensitized strain, primary screen (AID 1298;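 active = RAM network inhibition above 8.4% in each of two replicates, 3 SD over the compound average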;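 also: 0% = DMSO untreated cells without growth and 100% = 10 µM 1-NA-PP1 full growth; higher means more yeast growth rescued from 5-FOA killing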); conditions: S. cerevisiae cbk1-as DSE1-URA3 strain, 5-FOA growth OD615, 2 d; at 50 µM; stronger effect = higher value

COc1cccc2c(=O)n(CC(=O)NC3CCCCC3)ccc12
inactive: growth inhibition [1] 0.435% | growth inhibition [2] -6.59% | viability increase [3] -1.27% | viability [4] 103% | viability [5] 90.3% | inhibition [6] 1.58% | RAM network inhibition [7] 4.45%

COc1ccc(C2C(C(=O)c3ccco3)=C(O)C(=O)N2Cc2cccnc2)cc1OC (stereo not given)
inactive: growth inhibition [1] -4.18% | growth inhibition [2] 6.84% | viability increase [3] -3.78% | viability [4] 102% | viability [5] 98.7% | inhibition [6] 0.875% | RAM network inhibition [7] 0.66%

COC(=O)/C=C(\C)NC(=O)c1cccs1
inactive: growth inhibition [1] -1.38% | growth inhibition [2] 4.05% | viability increase [3] 0.51% | viability [4] 101% | viability [5] 97.5% | inhibition [6] -0.705% | RAM network inhibition [7] 0.06%

CCOc1ccccc1C1N(c2ccc(OC)cc2)C(=O)C2CCCN21 (stereo not given)
inactive: growth inhibition [1] -3.72% | growth inhibition [2] -10.4% | viability increase [3] -0.9% | viability [4] 99.8% | viability [5] 101% | inhibition [6] 2.9% | RAM network inhibition [7] -1.29%

O=C(C1CC(c2ccc(F)cc2)=NO1)N1CCN(Cc2ccccc2)CC1 (stereo not given)
inactive: growth inhibition [1] -0.77% | growth inhibition [2] -2.39% | viability increase [3] -1.28% | viability [4] 96.2% | viability [5] 101% | inhibition [6] 1.8% | RAM network inhibition [7] 2.3%

Cc1ccc2oc3c(c(=O)c2c1)C(c1cccc(Cl)c1)N(CCCN1CCOCC1)C3=O (stereo not given)
inactive: growth inhibition [1] -0.165% | growth inhibition [2] 2.74% | viability increase [3] -3.81% | viability [4] 76.8% | viability [5] 79% | inhibition [6] 0.735% | RAM network inhibition [7] 2.4%

CN1CCN(Cc2c(O)ccc3c(=O)c(Oc4ccccc4Cl)c(C(F)(F)F)oc23)CC1
inactive: growth inhibition [1] -4.67% | growth inhibition [2] 12.6% | viability increase [3] -0.67% | viability [4] 98% | viability [5] 96.7% | inhibition [6] 0.13% | RAM network inhibition [7] 1.25%

CCOC(=O)COc1cccc2c(=O)n(CC(=O)N3CCc4ccccc43)ccc12
inactive: growth inhibition [1] -10.5% | growth inhibition [2] -15.5% | viability increase [3] -2.89% | viability [4] 98.6% | viability [5] 90.7% | inhibition [6] 1.25% | RAM network inhibition [7] 3.56%

CNC(=O)c1c[nH]n2c(=O)c(Cc3ccccc3F)c(C)nc12
inactive: growth inhibition [1] -2.95% | growth inhibition [2] -3.94% | viability increase [3] -0.89% | viability [4] 87.7% | viability [5] 91.6% | inhibition [6] 1.17% | RAM network inhibition [7] 3.18%

O=C(CN1CCN(Cc2ccccc2F)C1=O)NCCN1CCOCC1
inactive: growth inhibition [1] -2.78% | growth inhibition [2] 5.44% | viability increase [3] -0.58% | viability [4] 109% | viability [5] 99.5% | inhibition [6] 1.27% | RAM network inhibition [7] 1.5%

Cc1onc(-c2ccccc2)c1C(=O)N1CCN(C/C=C/c2ccccc2)CC1
inactive: growth inhibition [1] -2.69% | growth inhibition [2] 5.24% | viability increase [3] -5.02% | viability [4] 78.9% | viability [5] 75.6% | inhibition [6] 2.72% | RAM network inhibition [7] 3.92%

CCOc1cc(/C=N/O)cc(Br)c1OC
inactive: growth inhibition [1] -1.28% | growth inhibition [2] -18.2% | viability increase [3] -3.13% | viability [4] 106% | viability [5] 97.1% | inhibition [6] 1.22% | RAM network inhibition [7] 5.14%

C=CCn1c(SCCCc2ccccc2)nc2c1c(=O)[nH]c(=O)n2C
inactive: growth inhibition [1] 5.96% | growth inhibition [2] 6.29% | viability increase [3] -5.7% | viability [4] 67.8% | viability [5] 65.2% | inhibition [6] 0.525% | RAM network inhibition [7] 4.94%

O=C(c1ccco1)N1CCN(S(=O)(=O)c2cccc3nsnc23)CC1
inactive: growth inhibition [1] -10.9% | growth inhibition [2] -21.4% | viability increase [3] -0.16% | viability [4] 99% | viability [5] 99.7% | inhibition [6] 0.6% | RAM network inhibition [7] 5.06%

CCCC(=O)Nc1nc2c(OC)ccc(OC)c2s1
inactive: growth inhibition [1] -7.39% | growth inhibition [2] -5.13% | viability increase [3] -3.01% | viability [4] 93.5% | viability [5] 90.3% | inhibition [6] 2.33% | RAM network inhibition [7] 3.64%

Source: PubChem BioAssay
